# In ChEMBL document CHEMBL1143104, “Identification and characterization of pyrrolidine diastereoisomers as potent functional agonists and antagonists of the human melanocortin-4 receptor” (Bioorg Med Chem Lett, 2008):
# Calls of active or inactive are those of the source. The rule behind the calls is not given here.
# Tests used:
# [1] = target: T1, Melanocortin receptor 4 (Homo sapiens, UniProt P32245); assay: Displacement of [125I]NDP-MSH from human MC4 receptor expressed in HEK293 cells; format: cell-based
# In short: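 HEK293 cells expressing human MC4R, radioligand competition binding with [125I]-NDP-MSH. Ki values are the average of two or more independent measurements.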
# [2] = target: T1, Melanocortin receptor 4; assay: Agonist activity at human MC4 receptor expressed in CHO cells assessed as accumulation of cAMP production; format: functional, cell-based
# In short: (§1)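 CHO cells transfected with human MC4R were stimulated by compound and accumulated cAMP was measured by ELISA. Intrinsic activity is expressed relative to α-MSH. Representative experiments were run 2–8 times.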
# [3] = target: T1, Melanocortin receptor 4; assay: Intrinsic activity at human MC4 receptor expressed in CHO cells assessed as accumulation of cAMP production relative to alphaMSH; format: functional, cell-based; in short: as §1
# [4] = tested on: Rattus norvegicus; assay: Suppression of food intake in ip dosed DIO rat after 24 hrs relative to control; format: functional, organism-based
# In short: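 Male DIO rats were food-deprived overnight and on the test day. They were dosed ip at 3, 10 or 30 mg/kg in sterile water, and food was returned 1 h later. Cumulative intake was measured at set intervals over 24 h and compared with vehicle-treated rats.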
# [5] = tested on: Rattus norvegicus; assay: Reduction of body weight in po dosed DIO rat; format: functional, organism-based
# In short: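 Male DIO rats, separate groups, dosed orally once daily 1 h before lights out for 7 days with vehicle, fenfluramine, or 3, 10 or 30 mg/kg test article. Body weight and spillage-corrected food intake were recorded daily and compared with vehicle-treated controls.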
# [6] = target: T1, Melanocortin receptor 4; assay: Antagonist activity at human MC4 receptor expressed in CHO cells assessed as inhibition of alpha-MSH-stimulated cAMP production; format: functional, cell-based
# In short: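 CHO cells transfected with human MC4R were tested for dose-dependent inhibition of α-MSH-stimulated cAMP accumulation, measured by ELISA. IC50 was derived. Representative experiments were run 2–8 times.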
# [7] = target: T2, Melanocyte-stimulating hormone receptor (Homo sapiens, UniProt Q01726); assay: Binding affinity to MC1R
# Target sequence in this assay (Q01726 whole entry): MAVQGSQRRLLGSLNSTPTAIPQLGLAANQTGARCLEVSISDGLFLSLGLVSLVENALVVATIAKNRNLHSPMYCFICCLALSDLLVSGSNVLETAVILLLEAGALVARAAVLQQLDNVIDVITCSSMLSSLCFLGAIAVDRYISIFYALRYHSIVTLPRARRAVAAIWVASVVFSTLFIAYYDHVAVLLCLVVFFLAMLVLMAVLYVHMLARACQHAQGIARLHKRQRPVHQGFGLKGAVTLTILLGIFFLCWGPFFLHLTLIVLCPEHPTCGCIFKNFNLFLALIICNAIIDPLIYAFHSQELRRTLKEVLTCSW
# [8] = target: Melanocortin receptor 3 (Homo sapiens, UniProt P41968); assay: Binding affinity to MC3R
# [9] = target: Melanocortin receptor 5 (Homo sapiens, UniProt P33032); assay: Binding affinity to MC5R
# [10] = Clearance in rat at 2.5 mg/kg, iv; format: ADME, organism-based; set-up: dose 2.5 mg/kg, route intravenous; conditions: in vivo
# In short: (§2)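 Rat pharmacokinetics: single 2.5 mg/kg iv injection and separately 10 mg/kg oral gavage. Plasma CL, Vd, t1/2, AUC, Cmax, Tmax and oral bioavailability were derived. Whole-brain concentration was measured at 1 and 4 h after oral dosing and expressed as a brain/plasma ratio. Values are the average of three animals.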
# [11] = Volume of distribution in rat in rat at 2.5 mg/kg, iv; format: ADME, organism-based; set-up: dose 2.5 mg/kg, route intravenous; conditions: in vivo; in short: as §2
# [12] = Half life in rat at 2.5 mg/kg, iv; format: ADME, organism-based; set-up: dose 2.5 mg/kg, route intravenous; conditions: in vivo; in short: as §2
# [13] = AUC in rat at 2.5 mg/kg, iv; format: ADME, organism-based; set-up: dose 2.5 mg/kg, route intravenous; conditions: plasma; in short: as §2
# [14] = Cmax in rat at 10 mg/kg, po; format: ADME, organism-based; set-up: dose 10 mg/kg, route oral; conditions: in vivo; in short: as §2
# [15] = Tmax in rat at 10 mg/kg, po; format: ADME, organism-based; set-up: dose 10 mg/kg, route oral; conditions: in vivo; in short: as §2
# [16] = AUC in rat at 10 mg/kg, po; format: ADME, organism-based; set-up: dose 10 mg/kg, route oral; conditions: plasma; in short: as §2
# [17] = Drug level in rat brain at 10 mg/kg, po after 4 hrs; format: ADME, organism-based; set-up: dose 10 mg/kg, route oral; conditions: read-out: Drug uptake; in short: as §2
# [18] = Ratio of drug level in brain to plasma in rat at 10 mg/kg, po after 4 hrs; format: ADME, organism-based; set-up: dose 10 mg/kg, route oral; conditions: read-out: BPR; in short: as §2
# [19] = Bioavailability in rat at 10 mg/kg, po; format: ADME, organism-based; conditions: in vivo; in short: as §2
# [20] = tested on: Rattus norvegicus; assay: Suppression of food intake in DIO rat at 30 mg/kg, po relative to control; format: functional, organism-based; set-up: dose 30 mg/kg
# In short: (§3)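 Male DIO rats in separate groups were dosed orally once daily, 1 h before lights out, for 7 days with vehicle, fenfluramine, or 3, 10 or 30 mg/kg compound. Food intake (corrected for spillage) and body weight were recorded daily. After 7 days, body composition was measured by EchoMRI and fasting glucose by glucometer, each relative to baseline. Significance was set at p < 0.05.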
# [21] = tested on: Rattus norvegicus; assay: Effect on food intake in DIO rat assessed as inhibition of feeding at 3 mg/kg, po after 6 days; format: functional, organism-based; set-up: dose 3 mg/kg; in short: as §3
# [22] = tested on: Rattus norvegicus; assay: Reduction of body weight in DIO rat at 30 mg/kg, po after 2 days; format: functional, organism-based; set-up: dose 30 mg/kg; in short: as §3
# [23] = tested on: Rattus norvegicus; assay: Increase in fat loss in po dosed DIO rat after 7 days; format: functional, organism-based; in short: as §3
# [24] = tested on: Rattus norvegicus; assay: Decrease in fasting glucose level in DIO rat at 30 mg/kg, po after 7 days; format: functional, organism-based; set-up: dose 30 mg/kg; in short: as §3
# [25] = target: T2, Melanocyte-stimulating hormone receptor; conditions: 10 uM
# Target sequence in this assay (Q01726 whole entry, looked up): as the sequence (Q01726 whole entry) above
# T1 sequence (P32245 whole entry): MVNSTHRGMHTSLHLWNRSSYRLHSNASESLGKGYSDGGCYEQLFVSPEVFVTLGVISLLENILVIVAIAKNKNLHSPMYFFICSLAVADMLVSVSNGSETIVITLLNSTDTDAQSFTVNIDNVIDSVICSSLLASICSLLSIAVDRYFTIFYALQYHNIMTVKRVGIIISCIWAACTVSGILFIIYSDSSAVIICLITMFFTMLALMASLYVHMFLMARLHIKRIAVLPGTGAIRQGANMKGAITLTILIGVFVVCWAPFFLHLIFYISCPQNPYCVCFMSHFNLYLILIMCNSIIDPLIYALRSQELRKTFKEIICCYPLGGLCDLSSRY
# Chain of Melanocortin receptor 3 (P41968 whole entry): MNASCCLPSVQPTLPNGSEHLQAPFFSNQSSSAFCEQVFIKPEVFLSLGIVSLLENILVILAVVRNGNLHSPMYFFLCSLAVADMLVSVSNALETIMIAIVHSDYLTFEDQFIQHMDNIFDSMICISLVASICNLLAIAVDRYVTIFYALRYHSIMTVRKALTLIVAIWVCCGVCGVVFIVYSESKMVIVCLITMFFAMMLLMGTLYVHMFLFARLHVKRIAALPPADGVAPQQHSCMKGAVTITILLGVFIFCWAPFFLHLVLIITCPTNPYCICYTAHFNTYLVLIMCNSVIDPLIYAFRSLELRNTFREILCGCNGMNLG
# Chain of Melanocortin receptor 5 (P33032 whole entry): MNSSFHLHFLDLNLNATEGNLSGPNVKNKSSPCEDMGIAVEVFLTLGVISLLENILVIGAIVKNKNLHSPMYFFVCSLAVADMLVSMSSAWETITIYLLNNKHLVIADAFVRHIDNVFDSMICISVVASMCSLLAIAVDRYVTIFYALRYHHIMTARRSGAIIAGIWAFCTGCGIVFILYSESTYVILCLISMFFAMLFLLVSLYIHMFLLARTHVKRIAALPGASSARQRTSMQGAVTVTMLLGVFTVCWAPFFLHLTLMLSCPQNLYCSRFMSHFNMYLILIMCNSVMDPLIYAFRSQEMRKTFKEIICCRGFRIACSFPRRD
Structure (SMILES),Ki [1] [nM],EC50 [2] [nM],Intrinsic activity [3] [%],other results
CC(C)[C@H](NC(=O)CCN(C)C)c1cccc(F)c1N1CCN(C(=O)[C@@H]2CN(C(C)C)C[C@H]2c2cc(F)c(F)c(F)c2)CC1,250,,,
CC(C)[C@H](NC(=O)CCN(C)C)c1cccc(F)c1N1CCN(C(=O)[C@@H]2CN(C(C)C)C[C@H]2c2cc(F)cc(F)c2)CC1,7800,,,
Cc1ccc(N2CCN(C(=O)[C@@H]3CN(C4CCOCC4)C[C@H]3c3ccc(Cl)cc3)CC2)c([C@@H](NC(=O)CCN)C(C)C)c1,2.2,6,107,
Cc1ccc(N2CCN(C(=O)[C@@H]3CN(C4CCOCC4)C[C@H]3c3ccc(Cl)cc3)CC2)c([C@@H](NC(=O)CCN(C)C)C(C)C)c1 (stereo in doubt; 13b) [listing 1 of 2 here],1.4,10,,
CC(C)[C@H](NC(=O)CCN(C)C)c1cccc(F)c1N1CCN(C(=O)[C@@H]2CN(C(C)C)C[C@H]2c2ccc(F)c(F)c2)CC1,290,,,
CCNC(C)Cc1cccc(C(F)(F)F)c1 (stereo not drawn),,,,Activity [4]: Active; Activity [5]: Active
CC(C)[C@H](NC(=O)CCN(C)C)c1cccc(F)c1N1CCN(C(=O)[C@@H]2CN(C(C)C)C[C@H]2c2cc(F)ccc2F)CC1,2050,,,
Cc1ccc(N2CCN(C(=O)[C@@H]3CN(C4CCOCC4)C[C@H]3c3ccc(Cl)cc3)CC2)c([C@@H](NC(=O)CN)C(C)C)c1,2,9.1,114,
Cc1ccc(N2CCN(C(=O)[C@@H]3CN(C4CCOCC4)C[C@H]3c3ccc(Cl)cc3)CC2)c([C@@H](NC(=O)[C@@H](C)N)C(C)C)c1,7.3,17,56,
CC(C)[C@H](NC(=O)CCN(C)C)c1cccc(F)c1N1CCN(C(=O)[C@@H]2CN(C(C)C)C[C@H]2c2ccc(C(F)(F)F)c(F)c2)CC1,51,340,47,
Cc1ccc(N2CCN(C(=O)[C@@H]3CN(C4CCOCC4)C[C@H]3c3ccc(Cl)cc3)CC2)c([C@@H](NC(=O)CCN(C)C)C(C)C)c1 (stereo in doubt; 13b) [listing 2 of 2 here],,,121,
CC(C)[C@H](NC(=O)CCN(C)C)c1cccc(F)c1N1CCN(C(=O)[C@@H]2CN(C(C)C)C[C@H]2c2ccoc2)CC1,850,,,
Cc1ccc(N2CCN(C(=O)[C@H]3CN(C4CCOCC4)C[C@@H]3c3ccc(Cl)cc3)CC2)c([C@@H](NC(=O)CCN(C)C)C(C)C)c1,4.7,,10,IC50 [6]: 64 nM; Ki [7]: 120 nM; Ki [8]: 1300 nM; Ki [9]: 530 nM; clearance [10]: 82 mL/min/kg; Vd [11]: 75 L/kg; half-life [12]: 11 h; AUC [13]: 455 ng·h/mL; Cmax [14]: 17 ng/mL; Tmax [15]: 2 h; AUC [16]: 161 ng·h/mL; concentration at 4 h [17]: 18 ng/g; Kp at 4 h [18]: 1; bioavailability [19]: 14%
Cc1ccc(N2CCN(C(=O)[C@@H]3CN(C4CCOCC4)C[C@H]3c3ccc(Cl)cc3)CC2)c([C@@H](NC(=O)CCN(C)C)C(C)C)c1 (stereo in doubt; 13b-1),,,122,Activity [20]: Active; Activity [21]: Active; Activity [22]: Active; Activity [23]: Active; Activity [24]: Active; inhibition [25]: 38%
CNCC(=O)N[C@H](c1cc(C)ccc1N1CCN(C(=O)[C@@H]2CN(C3CCOCC3)C[C@H]2c2ccc(Cl)cc2)CC1)C(C)C,2.1,19,84,
